Results on five molecules are retold here after ChEMBL document CHEMBL1159121, “Synthesis, in vitro structure-activity relationship, and in vivo studies of 2-arylthiazolidine-4-carboxylic acid amides as anticancer agents” (Bioorg Med Chem, 2010).

Calls of active or inactive are those of the source. The rule behind the calls is not given here.

Series [1] concerns the target T1, Lysophosphatidic acid receptor 1 (Homo sapiens, UniProt Q92633). Description: Agonist activity at LPA1 expressed in human chem1 cells assessed as intracellular calcium mobilization by FLIPR assay. In kind it is functional, cell-based. Put shortly: (§1)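 Chem-1 cells stably transfected with LPA1, LPA3 or LPA5, kept in DMEM/10% FBS; Fluo-4 NW loaded. Compound added as an eight-point fourfold serial dilution (top 10 μM), then incubated 10 min at 25 °C. Ca2+ flux read for 180 s on FLIPR, expressed as percentage activation.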

The target in series [2] is T2, Lysophosphatidic acid receptor 3 (Homo sapiens) (UniProt Q9UBY5).
T2 sequence (whole entry): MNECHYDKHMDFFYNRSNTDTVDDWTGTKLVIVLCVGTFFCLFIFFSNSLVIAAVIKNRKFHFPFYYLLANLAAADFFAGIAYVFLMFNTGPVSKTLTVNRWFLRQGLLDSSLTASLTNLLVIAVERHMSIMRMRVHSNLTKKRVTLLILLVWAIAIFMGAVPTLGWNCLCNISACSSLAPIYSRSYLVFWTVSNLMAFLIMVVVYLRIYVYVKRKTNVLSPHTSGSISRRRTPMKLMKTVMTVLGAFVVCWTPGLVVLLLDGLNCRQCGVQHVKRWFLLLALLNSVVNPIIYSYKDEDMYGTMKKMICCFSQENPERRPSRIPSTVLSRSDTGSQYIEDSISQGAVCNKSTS
As to the kind of experiment: Agonist activity at LPA3 expressed in human chem1 cells assessed as intracellular calcium mobilization by FLIPR assay. In kind it is functional, cell-based. The method in brief: as §1

Series [3] has as its target Lysophosphatidic acid receptor 5 (Homo sapiens) (UniProt Q9H1C0). As to the kind of experiment: Agonist activity at LPA5 expressed in human chem1 cells assessed as intracellular calcium mobilization by FLIPR assay. In kind it is functional, cell-based. Put shortly:
as §1

The target in series [4] is T1, Lysophosphatidic acid receptor 1. Description: Antagonist activity at LPA1 expressed in human chem1 cells assessed as effect on intracellular calcium mobilization by FLIPR assay. In kind it is functional, cell-based. The method in brief:
(§2)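 LPA1-, LPA3- or LPA5-transfected Chem-1 cells, Fluo-4 NW loaded, preincubated 10 min at 25 °C with compound. Dilution series was eight-point, fourfold, top final concentration 10 μM. […] FLIPR Ca2+ signal read for 180 s, percentage inhibition calculated; 50% inhibition was taken as antagonism.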

Series [5] is described as follows: Antiproliferative activity against mouse B16-F1 cells after 48 hrs by SRB assay. In kind it is functional, cell-based. To be noted: B16-F1, 48 h. Put shortly:
(§3)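 Melanoma lines and control fibroblasts grown at 37 °C, 5% CO2, then exposed to a wide concentration range for 48 h in round-bottom 96-well plates. Fixed with 10% TCA, stained with SRB, protein read at 560 nm. IC50 (50% growth inhibition versus untreated) obtained by nonlinear regression.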

In series [6] the test system is A-375. Description: Antiproliferative activity against human A375 cells after 48 hrs by SRB assay. The settings on record: A-375, 48 h. It counts as functional, cell-based. The method in brief: as §3
Series [7] in a line: Antiproliferative activity against human WM164 cells after 48 hrs by SRB assay. It counts as functional, cell-based. The settings on record: WM164, 48 h. Put shortly:
as §3

Series [8] can be described thus: Cytotoxicity against human fibroblasts after 48 hrs by SRB assay. In kind it is cell-based. The settings on record: Fibroblast. Put shortly:
as §3

Series [9] can be described thus: Selectivity ratio of IC50 for human fibroblasts to IC50 for human melanoma cells. It counts as ADME. The settings on record: human fibroblasts and human melanoma cells, read-out: Ratio IC50.
In series [10] the test system is A-375. Description: Cell cycle arrest in human A375 cells by assessed as increase in accumulation at subG1 phase […] by flow cytometry. In kind it is functional, cell-based.
Series [11] has as its system LNCaP. Description: Cell cycle arrest in human LNCAP cells by assessed as increase in accumulation at subG1 phase […] by flow cytometry. It counts as functional, cell-based.
Series [12] addresses T2, Lysophosphatidic acid receptor 3 (Homo sapiens). Description: Antagonist activity at LPA3 expressed in human chem1 cells assessed as effect on intracellular calcium mobilization by FLIPR assay. It counts as functional, cell-based. The method in brief:
as §2

The target in series [13] is Lysophosphatidic acid receptor 5 (Homo sapiens) (UniProt Q9H1C0). Description: Antagonist activity at LPA5 expressed in human chem1 cells assessed as effect on intracellular calcium mobilization by FLIPR assay. It counts as functional, cell-based. The method in brief: as §2
Series [14] relates to A-375. As to the kind of experiment: Inhibition of human A375 cells colony formation at 2 uM after 7 days by colony-formation assay. In kind it is functional, cell-based.
Series [15] has as its system A-375. As to the kind of experiment: Inhibition of human A375 cells colony formation at 20 uM after 7 days by colony-formation assay. It counts as functional.
For series [16], the system named is A-375. As to the kind of experiment: Inhibition of human A375 cells colony formation at 100 uM after 7 days by colony-formation assay. In kind it is functional, cell-based.
Series [17] relates to DU-145. Description: Antiproliferative activity against human DU145 cells after 96 hrs by SRB assay. It counts as functional, cell-based. The settings on record: DU-145, 96 h. The method in brief: (§4)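 Prostate lines in RPMI1640/10% FBS; RH7777 in DMEM/10% FBS. Cells TCA-fixed, stained with 0.4% SRB, absorbance read at 540 nm. IC50 from nonlinear regression of % survival against concentration.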

The test system of series [18] is PC-3. Description: Antiproliferative activity against human PC3 cells after 96 hrs by SRB assay. In kind it is functional, cell-based. The settings on record: PC-3, 96 h.
The subject of series [19] is RH7777. Description: Cytotoxicity against rat RH7777 cells after 96 hrs by SRB assay. To be noted: RH7777, 96 h. In kind it is cell-based. The method in brief: as §4
Series [20] has as its system RH7777. As to the kind of experiment: Selectivity ratio of IC50 for rat RH7777 cells to IC50 for human prostate cancer cells. Put shortly: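 Ratio of RH7777 IC50 to the mean IC50 over four prostate lines (DU 145, PC-3, LNCaP, PPC-1). Prostate lines grown in RPMI1640/10% FBS and RH7777 in DMEM/10% FBS. Read by SRB (0.4%) at 540 nm; IC50 by nonlinear regression.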

For series [21], the system named is LNCaP. As to the kind of experiment: Antiproliferative activity against human LNCAP cells after 96 hrs by SRB assay. It counts as functional, cell-based. The method in brief:
as §4

Series [22] has as its system PPC-1. As to the kind of experiment: Antiproliferative activity against human PPC1 cells after 96 hrs by SRB assay. It counts as functional, cell-based. The settings on record: PPC-1, 96 h. The method in brief:
as §4

Sequence of Lysophosphatidic acid receptor 5 (Homo sapiens) (Q9H1C0 whole entry): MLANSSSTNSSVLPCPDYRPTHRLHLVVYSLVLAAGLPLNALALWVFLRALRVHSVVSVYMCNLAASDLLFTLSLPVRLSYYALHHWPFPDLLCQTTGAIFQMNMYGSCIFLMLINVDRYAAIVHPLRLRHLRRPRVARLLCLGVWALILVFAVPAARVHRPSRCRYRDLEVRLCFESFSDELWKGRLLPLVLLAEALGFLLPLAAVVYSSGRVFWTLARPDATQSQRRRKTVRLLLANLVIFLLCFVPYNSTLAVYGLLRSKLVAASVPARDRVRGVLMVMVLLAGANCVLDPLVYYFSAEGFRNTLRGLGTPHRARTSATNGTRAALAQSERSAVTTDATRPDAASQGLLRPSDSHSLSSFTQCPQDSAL
T1 sequence (Q92633 whole entry): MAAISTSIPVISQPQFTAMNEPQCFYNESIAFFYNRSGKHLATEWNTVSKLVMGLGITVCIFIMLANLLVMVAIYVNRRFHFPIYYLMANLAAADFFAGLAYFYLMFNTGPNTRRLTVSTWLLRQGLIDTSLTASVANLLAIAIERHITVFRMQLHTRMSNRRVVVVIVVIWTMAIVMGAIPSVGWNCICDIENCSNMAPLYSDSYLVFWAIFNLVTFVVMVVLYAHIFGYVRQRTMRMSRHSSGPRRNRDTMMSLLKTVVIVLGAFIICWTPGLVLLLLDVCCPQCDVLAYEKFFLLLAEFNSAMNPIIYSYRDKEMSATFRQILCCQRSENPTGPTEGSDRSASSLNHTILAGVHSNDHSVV

As to `Cc1noc(-c2ccc(CSCCC(=O)O)cc2)c1NC(=O)OC(C)c1ccccc1Cl` (stereo not drawn), the outcome in series [1], in [2] and in [3] was inactive. Also, the IC50 in [4] was 0.046 µM.
As for `CCCCCCCCCCCCCCCCNC(=O)[C@@H]1CSC(c2cc(OC)c(OC)c(OC)c2)N1` (mixture of isomers), the IC50 in series [5] worked out at 1.6 µM; in series [6] it was 1.4 µM; in series [7], 0.7 µM; in series [8], 2.4 µM. In series [9], the selectivity ratio is 2. Further, the Activity result in [10] and in [11] was “Dose-dependent effect” each time. The result in series [1], in [2], in series [3], in series [4], in [12] and in [13] was inactive. The result in [14], in series [15] and in series [16] was Active.
On to `CCCCCCCCCCCCCCCCNC(=O)[C@@H]1CSC(c2ccc(NC(=O)CCl)cc2)N1` (mixture of isomers), for which the IC50 came to 93.3 µM in [5]; 20.4 µM in [6]; 5.7 µM in series [7]; 25.4 µM in series [8]; 0.7 µM in series [17]; 0.9 µM in series [18]. In addition, the IC50 is 9.4 µM in [19], 2 µM in series [21] and 0.4 µM in [22]. Also, in series [9], the selectivity ratio turned out to be 0.6. The “Ratio IC50” value in series [20] amounted to 9.4.
Turning to `CCCCCCCCCCCCCCCCNC(=O)[C@@H]1CSC(c2ccc(NC(C)=O)cc2)N1C(C)=O` (mixture of isomers), the IC50 in series [5] amounted to 15 µM; in [6], 12.6 µM; in [7] it was 20.4 µM; in series [8], 57.7 µM; in [17], 14.9 µM; in series [18], 9 µM. The results for the IC50 in series [19], in series [21] and in [22] were 13 µM, 10.6 µM and 6.8 µM, respectively. For the same molecule, the selectivity ratio in series [9] is 3.6. Moreover, the “Ratio IC50” value in series [20] is on record as 1.3.
For the molecule `CCCCCCCC/C=C\CCCCCCCC(=O)OC[C@@H](O)COP(=O)(O)O` [LYSOPHOSPHATIDIC ACID], the EC50 in series [1] came out at 0.031 µM.
